One assay deals with DLD-1. As to the kind of experiment: Concentration required to inhibit 50% of farnesylation of H-Ras in DLD-1 cells. The note with it: Homo sapiens. Format: functional, cell-based.
The target in assay [1] is Protein farnesyltransferase (Bos taurus, UniProt P29702+P49355). As to the kind of experiment: Inhibit of purified bovine Farnesyl protein transferase. Format: protein-complex assay. An outline of the steps: (§1)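 Isolated-enzyme inhibition assays (FPTase, and GGPTase I for the GGPTase lines) were run by a previously published method, with n=2 determinations per compound. The read-out is the IC50 in nM.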

Assay [2] is described as follows: Concentration required to inhibit 50% of GGPTase enzyme activity. An outline of the steps: as §1

This passage reports IC50 results from ChEMBL document CHEMBL1136706, “Synthesis and evaluation of a novel series of farnesyl protein transferase inhibitors as non-peptidic CAAX tetrapeptide analogues” (Bioorg Med Chem Lett, 2003).

The term IC50 denotes the concentration that gives 50% inhibition. A low value points to greater potency. In the case of `N#Cc1ccc(Cn2cncc2CN(c2ccc(N3CCN(C(=O)c4ccc(Cl)s4)CC3)cc2)S(=O)(=O)c2ccccc2)cc1`, the IC50 in the assay with DLD-1 turned out to be 0.2 µM.

Compound `N#Cc1ccc(Cn2cncc2CN(Cc2cccc(F)c2)c2ccc(N3CCN(C(=O)c4ccc(Cl)s4)CC3)cc2)cc1` showed an IC50 in assay [1] of 0.02 µM. The same measure, in the same setting: to `O=C(c1ccc(Cl)s1)N1CCN(c2ccc(N(Cc3cnc[nH]3)S(=O)(=O)c3ccccc3)cc2)CC1` belongs 0.6 µM. For `COc1cccc(C(=O)N(Cc2cncn2Cc2ccc(C#N)cc2)c2ccc(N3CCN(C(=O)c4ccc(Cl)s4)CC3)cc2)c1`, the IC50 with DLD-1 came out at 0.007 µM; in assay [1], 0.002 µM; in assay [2], 0.7 µM. With `O=S(=O)(c1ccccc1)N(Cc1c[nH]cn1)c1ccc(N2CCN(C(=S)Nc3ccccc3)CC2)cc1`, the values for the IC50 in assay [1] and in assay [2] were 0.6 µM and more than 1 µM, respectively. For `N#Cc1ccc(Cn2cncc2CN(C(=O)c2ccccc2)c2ccc(N3CCN(C(=O)c4ccc(Cl)s4)CC3)cc2)cc1`, the IC50 in the assay on DLD-1 is 0.003 µM; in assay [2], more than 1 µM. For the compound `O=C(NC1CCCCC1)N1CCN(c2ccc(N(Cc3cnc[nH]3)S(=O)(=O)c3ccccc3)cc2)CC1`, inhibition in assay [1] was half-maximal at 1 µM (IC50). Regarding `O=S(=O)(c1ccccc1)N(Cc1c[nH]cn1)c1ccc(N2CCN(C(=S)NCCc3ccccc3)CC2)cc1`, the results for the IC50 in assay [1] and in assay [2] were 0.1 µM and more than 1 µM, respectively. As to `COc1ccccc1C(=O)N(Cc1cncn1Cc1ccc(C#N)cc1)c1ccc(N2CCN(C(=O)c3ccc(Cl)s3)CC2)cc1`, the results for the IC50 (with DLD-1; in assay [1]) were more than 10 µM and 0.002 µM, respectively. As for `CC(C)C/N=C(\S)N1CCN(c2ccc(N(Cc3c[nH]cn3)S(=O)(=O)c3ccccc3)cc2)CC1`, the IC50 was 0.8 µM in the assay on DLD-1 and more than 1 µM in assay [2]. In the case of `O=C(NCc1ccccc1)N1CCN(c2ccc(N(Cc3cnc[nH]3)S(=O)(=O)c3ccccc3)cc2)CC1`, inhibition in assay [1] was half-maximal at 0.6 µM (IC50). As to `O=S(=O)(c1ccccc1)N(Cc1c[nH]cn1)c1ccc(N2CCN(C(=S)NCc3ccccc3)CC2)cc1`, the IC50 in assay [1] was 0.06 µM; in assay [2], more than 1 µM.

In the assay with DLD-1, `N#Cc1ccc(Cn2cncc2CN(C(=O)c2ccccc2F)c2ccc(N3CCN(C(=O)c4ccc(Cl)s4)CC3)cc2)cc1` showed a half-inhibitory concentration (IC50) of 0.02 µM. On to `COc1ccc(C(=O)N(Cc2cncn2Cc2ccc(C#N)cc2)c2ccc(N3CCN(C(=O)c4ccc(Cl)s4)CC3)cc2)cc1`, for which the IC50 was found to be 0.08 µM in the assay with DLD-1 and 0.002 µM in assay [1]. For `N#Cc1ccc(Cn2cncc2CN(C(=O)c2cccc(Cl)c2)c2ccc(N3CCN(C(=O)c4ccc(Cl)s4)CC3)cc2)cc1`, the IC50 with DLD-1 was 0.002 µM; in assay [1], 0.002 µM; in assay [2], more than 1 µM. For the compound `O=S(=O)(c1ccccc1)N(Cc1c[nH]cn1)c1ccc(N2CCN(C(=S)NCC3CCCCC3)CC2)cc1`, the IC50 in assay [1] is 0.03 µM; in assay [2], more than 1 µM. In the case of `N#Cc1ccc(Cn2cncc2CN(C(=O)c2cccc(F)c2)c2ccc(N3CCN(C(=O)c4ccc(Cl)s4)CC3)cc2)cc1`, the half-maximal inhibitory concentration (IC50) in the assay with DLD-1 was 0.006 µM; in assay [2], more than 1 µM. In the case of `N#Cc1ccc(Cn2cncc2CNc2ccc(N3CCN(C(=O)c4ccc(Cl)s4)CC3)cc2)cc1`, 0.07 µM corresponded to half-maximal inhibition in assay [1] (IC50). Regarding `O=S(=O)(c1ccccc1)N(Cc1c[nH]cn1)c1ccc(N2CCN(C(=S)NC3CCCCC3)CC2)cc1`, the IC50 is 1 µM with DLD-1, 0.02 µM in assay [1] and more than 1 µM in assay [2]. In turn, `N#Cc1ccc(Cn2cncc2CN(Cc2ccc(F)cc2)c2ccc(N3CCN(C(=O)c4ccc(Cl)s4)CC3)cc2)cc1` yielded a half-maximal inhibitory concentration (IC50) in assay [1] of 0.07 µM. In assay [1], `O=C(Nc1ccccc1)N1CCN(c2ccc(N(Cc3cnc[nH]3)S(=O)(=O)c3ccccc3)cc2)CC1` came in with a concentration for half-maximal inhibition (IC50) of 1 µM.
